Measured values pooled from the literature.
Protocols differ between the studies behind these lines.
Target: Myosin light chain kinase family member 4 (MYLK4, Homo sapiens, UniProt Q86YV6)
One construct used (Q86YV6 1-388): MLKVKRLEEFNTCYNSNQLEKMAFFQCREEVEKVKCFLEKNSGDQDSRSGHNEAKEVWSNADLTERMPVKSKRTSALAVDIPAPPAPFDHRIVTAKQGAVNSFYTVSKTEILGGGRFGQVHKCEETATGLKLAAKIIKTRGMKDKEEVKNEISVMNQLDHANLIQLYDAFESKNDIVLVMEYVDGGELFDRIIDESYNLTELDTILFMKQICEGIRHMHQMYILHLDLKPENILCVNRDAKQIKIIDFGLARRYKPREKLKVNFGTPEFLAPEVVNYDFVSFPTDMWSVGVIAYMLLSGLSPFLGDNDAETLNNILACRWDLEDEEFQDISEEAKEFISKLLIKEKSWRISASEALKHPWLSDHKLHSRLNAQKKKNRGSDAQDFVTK

SMILES | assay | conditions | endpoint | result
Nc1ncnc2occ(-c3ccc(NC(=O)Nc4cc(C(F)(F)F)ccc4F)cc3)c12 | enzyme activity, inhibitor | 20 µM | remaining activity | 48%
Fc1cccc(-n2cnc3c(NCc4nc5c(F)c(F)ccc5[nH]4)nc(N4CCOCC4)nc32)c1 | binding, competition with immobilised ligand | 10 µM | binding vs control | 2.1%
O=C(Nc1cnn(-c2csc(C(=O)NC3COC3)c2)c1)Nc1ccccc1Cl | enzyme activity, inhibitor | 5 µM | remaining activity | 85.2%
CCCOc1ccc([C@@H]2[C@@H](C(=O)O)[C@H](c3ccc4c(c3)OCO4)CN2CC(=O)Nc2c(CC)cccc2CC)cc1 | cell-free assay, competition with immobilised ligand | 1 µM | remaining binding | 100%
Cc1ccc(C(=O)Nc2ccc(CN3CCN(C)CC3)c(C(F)(F)F)c2)cc1C#Cc1cnc2cccnn12 | enzyme activity, inhibitor | 23.5 nM | remaining activity | 92%
O=[N+]([O-])c1cccc2[nH]c(CNc3nc(N4CCOCC4)nc4c3ncn4-c3ccsc3)nc12 | binding, competition with immobilised ligand | 10 µM | binding vs control | 2.6%
Nc1c(C(=O)NCc2ccc(C(=O)NCCCC3CCCCC3)cc2)cnn1-c1ccccc1 | cell-free assay, competition with immobilised ligand | 0.1 µM | remaining binding | 100%
O=C(Nc1cnn(-c2csc(C(=O)NC3COC3)c2)c1)Nc1c(F)cccc1Cl | enzyme activity, inhibitor | 5 µM | remaining activity | 91.7%
